From article PMC4026406 (Drug Design, Development and Therapy, 2014)
Values after ≈ are worked out from the molar mass of the structure shown.

Key:
[1] = system: Escherichia coli IFO 3301; assay: Agar disc diffusion, growth inhibition zone; type: cell-based; details: IFO3301, 24 h, read-out: Diameter of growth inhibition zone EC
Procedure, shortened: (§1)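 Filter paper discs (8 mm) were loaded with test compound in DMSO at 200 μg/disc, with gentamicin, ampicillin trihydrate and clotrimazole discs at 100 μg/disc. Discs were placed on Müller–Hinton agar plates previously inoculated with IFO strains and incubated at 37°C. Inhibition zone diameters were read after 24 h for bacteria and 48 h for C. albicans.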

[2] = system: Pseudomonas aeruginosa IFO 3448; assay: Determination of MIC; type: cell-based; details: IFO3448, 24 h, read-out: MIC PA
Procedure, shortened: (§2)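 Broth two-fold dilution against IFO strains. Test compound and reference agents were dissolved in DMSO at 128 μg/mL and diluted two-fold from 128 to 0.5 μg/mL. Wells were inoculated with organism suspensions at 10^6 CFU/mL and incubated at 36°C for 24 h.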

[3] = system: Micrococcus luteus IFO 3232; assay: Determination of MIC; type: cell-based; details: IFO3232, 24 h, read-out: MIC ML
Procedure, shortened: as §2

[4] = system: Staphylococcus aureus IFO 3060; assay: Determination of MIC; type: cell-based; details: IFO3060, 24 h, read-out: MIC SA
Procedure, shortened: as §2

[5] = system: Escherichia coli IFO 3301; assay: Determination of MIC; type: cell-based; details: IFO3301, 24 h, read-out: MIC EC
Procedure, shortened: as §2

[6] = system: Bacillus subtilis IFO 3007; assay: Determination of MIC; type: cell-based; details: IFO3007, 24 h, read-out: MIC BS
Procedure, shortened: as §2

[7] = system: Candida albicans IFO 0583; assay: Agar disc diffusion, growth inhibition zone; type: cell-based; details: for inhibitory activity against C. albicans (in words): 200 μg/disc, compared with clotrimazole
Procedure, shortened: as §1

[8] = system: Candida albicans IFO 0583; assay: Determination of MIC; type: cell-based; details: IFO0583, read-out: MIC CA
Procedure, shortened: as §2

[9] = system: carrageenan-induced paw edema; assay: Carrageenan-induced paw edema method in rats; type: in vivo, Sprague Dawley rats; details: for anti-inflammatory potency ratio relative to indomethacin: 40 mg/kg versus indomethacin
Procedure, shortened: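 Male Sprague Dawley rats (140–190 g, 20–23°C, 2-day acclimatisation) were used in groups of five. Test compound (20 or 40 mg/kg) or indomethacin (5 mg/kg) was given i.p. in 1 mL 0.5% aqueous CMC. One hour later, 0.1 mL 1% carrageenan in saline went into the right hind paw, with saline in the left. Paw volume was measured by water plethysmometer at 4 h. Protection was calculated versus vehicle control and reported as mean ± SEM, Student's t-test.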

normal albino mice = assay: Oral acute toxicity; type: in vivo; details: oral, mice; for LD16 / LD84: mortality at 24 hours
Procedure, shortened: (§3)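 Albino mice of either sex were dosed in six groups of six. Test compound was given by oral intubation as fresh suspensions (1–12%) in 0.5% aqueous CMC at 250, 500, 750, 1,000, 1,250 and 1,500 mg/kg. Mortality was recorded at 24 h, and LD16, LD50 and LD84 were calculated.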

Oral acute toxicity = type: in vivo, mice; details: both, albino, mouse, in vivo, po
Procedure, shortened: as §3

[10] = Candida albicans, IFO0583, 48 h, read-out: Diameter of growth inhibition zone CA

CC1(C)S[C@@H]2[C@H](NC(=O)[C@H](N)c3ccccc3)C(=O)N2[C@H]1C(=O)O [Ampicillin, ampicillin, reference compound]
zone of inhibition at 100 µg/disc [1]: 17 mm | MIC [2]: 2 µg/mL (≈ 5.72 µM) | MIC [3]: 2 µg/mL (≈ 5.72 µM) | MIC [4]: 2 µg/mL (≈ 5.72 µM) | MIC [5]: 2 µg/mL (≈ 5.72 µM) | MIC [6]: 0.5 µg/mL (≈ 1.43 µM)

Clc1ccccc1C(c1ccccc1)(c1ccccc1)n1ccnc1 [Clotrimazole, clotrimazole, reference compound]
zone of inhibition at 100 µg/disc [7, 10]: 21 mm | MIC [8]: 2 µg/mL (≈ 5.8 µM)

CCOC(=O)N1CCN(Cn2nc(C34CC5CC(CC(C5)C3)C4)n(-c3ccccc3)c2=S)CC1 [Compound 6b, Ethyl 4-{[3-(adamantan-1-yl)-4-phenyl-5-sulfanylidene-4,5-dihydro-1H-1,2,4-triazol-1-yl]methyl}piperazine-1-carboxylate]
zone of inhibition at 200 µg/disc [1]: < 10 mm | zone of inhibition at 200 µg/disc [7, 10]: < 10 mm | MIC [6]: 16 µg/mL (≈ 33.2 µM)

CN(C)CCSc1nnc(C23CC4CC(CC(C4)C2)C3)n1C [Compound 9a, 2-{[5-(Adamantan-1-yl)-4-methyl-4H-1,2,4-triazol-3-yl]sulfanyl}-N,N-dimethyl-ethanamine]
zone of inhibition at 200 µg/disc [1]: < 10 mm | zone of inhibition at 200 µg/disc [7, 10]: < 10 mm

COCCSc1nnc(C23CC4CC(CC(C4)C2)C3)n1-c1ccccc1 [Compound 11, 5-(1-Adamantyl)-3-[(2-methoxyethyl)sulfanyl]-4-phenyl-1,2,4-triazole]
reduction in edema at both dose levels ([9]; 20 and 40 mg/kg intraperitoneal, rats): did not show any significant anti-inflammatory activity | zone of inhibition at 200 µg/disc [1]: < 10 mm | zone of inhibition at 200 µg/disc [7, 10]: < 10 mm

CCOC(=O)CSc1nnc(C23CC4CC(CC(C4)C2)C3)n1-c1ccccc1 [Compound 13, Ethyl 2-[5-(1-adamantyl)-4-phenyl-1,2,4-triazol-3-ylsulfanyl]acetate]
anti-inflammatory potency ratio relative to indomethacin [9]: about 15% | zone of inhibition at 200 µg/disc [1]: < 10 mm | inhibitory activity against C. albicans (in words) [7]: marginal activity | zone of inhibition at 200 µg/disc [7, 10]: 12 mm | MIC [4]: 4 µg/mL (≈ 10.1 µM) | LD50 as percent of that of indomethacin (normal albino mice): 5.41% | LD16 (normal albino mice): 499 mg/kg | LD84 (normal albino mice): 1,435 mg/kg | LD50 at 24 h (Oral acute toxicity): 924 mg/kg | MIC [6]: 16 µg/mL (≈ 40.2 µM)

O=C(O)CSc1nnc(C23CC4CC(CC(C4)C2)C3)n1-c1ccccc1 [Compound 14, 2-[5-(1-Adamantyl)-4-phenyl-1,2,4-triazol-3-ylsulfanyl]acetic acid]
anti-inflammatory potency ratio relative to indomethacin [9]: about 15% | zone of inhibition at 200 µg/disc [1]: < 10 mm | inhibitory activity against C. albicans (in words) [7]: marginal activity | zone of inhibition at 200 µg/disc [7, 10]: 12 mm | MIC [4]: 8 µg/mL (≈ 21.7 µM) | LD50 as percent of that of indomethacin (normal albino mice): 9.03% | LD16 (normal albino mice): 295 mg/kg | LD84 (normal albino mice): 1,338 mg/kg | LD50 at 24 h (Oral acute toxicity): 554 mg/kg

CNC(C)C1CCC(N)C(OC2C(N)CC(N)C(OC3OCC(C)(O)C(NC)C3O)C2O)O1 (centres unmarked) [Gentamicin, gentamicin, reference compound]
zone of inhibition at 100 µg/disc [1]: 20 mm | MIC [2]: 1 µg/mL (≈ 2.09 µM) | MIC [3]: 2 µg/mL (≈ 4.19 µM) | MIC [4]: 2 µg/mL (≈ 4.19 µM) | MIC [5]: 0.5 µg/mL (≈ 1.05 µM) | MIC [6]: 2 µg/mL (≈ 4.19 µM)
